{"source": "ChEMBL document CHEMBL5303300", "about": "“EUbOPEN Chemogenomics Library - Multiplex” (2023)", "key": {"[1]": {"test_system": "HEK-293T", "assay": "Multiplex assay against HEK293T", "assay_type": "toxicity, cell-based", "conditions": "human, number of replicates 2", "summary_of_the_method": "(§1)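 Tubulin, mitochondrial-mass and membrane-permeability phenotypes are per cents of healthy-nucleus cells. Cells were gated by CellPathfinder machine learning into Hoechst high-intensity objects or normal cells, normal cells into healthy, pyknosed or fragmented nuclei, and pyknosed cells into mitotic or apoptotic. Before that, live cells stained at seeding with Hoechst33342, BioTracker Green Microtubule Cytoskeleton Dye, MitoTracker Red and Annexin V Alexa Fluor 680 were imaged on a CQ1 microscope at 37°C and 5% CO2 after compound addition.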"}, "[2]": {"test_system": "Fibroblast", "assay": "Multiplex assay against human fibroblast", "assay_type": "toxicity, cell-based", "conditions": "number of replicates 2", "summary_of_the_method": "as §1"}, "[3]": {"conditions": "24 h, 10 µM, compound concentration 10 uM"}, "[4]": {"conditions": "48 h, 1 µM, compound concentration 1 uM"}, "[5]": {"conditions": "48 h, 10 µM, compound concentration 10 uM"}, "[6]": {"conditions": "12 h, 1 µM, compound concentration 1 uM"}, "[7]": {"conditions": "12 h, 10 µM, compound concentration 10 uM"}, "[8]": {"conditions": "24 h, 1 µM, compound concentration 1 uM"}}, "note": "Values joined by “and” are separate entries in the source; they are usually repeats but may differ in a detail not shown here. Equal values may be shown once.", "data": [{"smiles": "O=C(Nc1ccc(Cl)c(-c2ccccn2)c1)c1cccc(COc2ccc(Br)cc2CNCCO)c1.O=CO", "values": [{"measurement": "Population Mitochondria Different-Phenotype (%)", "setting": "[1]; [3]", "value": "95% and 89%"}, {"measurement": "Population Mitotic Cells (%)", "setting": "[1]; [3]", "value": "17% and 19%"}, {"measurement": "Population Normal (%)", "setting": "[1]; [3]", "value": "83% and 84%"}, {"measurement": "Population Pyknosed Nuclei (%)", "setting": "[1]; [3]", "value": "19% and 23%"}, {"measurement": "Population Tubulin-Different-Phenotype (%)", "setting": "[1]; [3]", "value": "74% and 91%"}, {"measurement": "Total Cell Count", "setting": "[1]; [3]", "value": "248 and 263"}, {"measurement": "Population Apoptotic (%)", "setting": "[1]; [4]", "value": "48% and 34%"}, {"measurement": "Population Fragmented Nuclei (%)", "setting": "[1]; [4]", "value": "7% and 9%"}, {"measurement": "Population Healthy Nuclei (%)", "setting": "[1]; [4]", "value": "87% and 85%"}, {"measurement": "Population Hoechst High Intensity Objects (%)", "setting": "[1]; [4]", "value": "8% and 10%"}, {"measurement": "Population Membrane Permeable-Phenotype (%)", "setting": "[1]; [4]", "value": "9% and 8%"}, {"measurement": "Population Mitochondria Different-Phenotype (%)", "setting": "[1]; [4]", "value": "8% and 5%"}, {"measurement": "Population Mitotic Cells (%)", "setting": "[1]; [4]", "value": "51% and 65%"}, {"measurement": "Population Normal (%)", "setting": "[1]; [4]", "value": "91% and 89%"}, {"measurement": "Population Pyknosed Nuclei (%)", "setting": "[1]; [4]", "value": 4, "unit": "%"}, {"measurement": "Population Tubulin-Different-Phenotype (%)", "setting": "[1]; [4]", "value": "61% and 66%"}, {"measurement": "Total Cell Count", "setting": "[1]; [4]", "value": "894 and 1474"}, {"measurement": "Population Apoptotic (%)", "setting": "[1]; [5]", "value": "79% and 78%"}, {"measurement": "Population Fragmented Nuclei (%)", "setting": "[1]; [5]", "value": "3% and 1%"}, {"measurement": "Population Healthy Nuclei (%)", "setting": "[1]; [5]", "value": "71% and 68%"}, {"measurement": "Population Hoechst High Intensity Objects (%)", "setting": "[1]; [5]", "value": "19% and 12%"}, {"measurement": "Population Membrane Permeable-Phenotype (%)", "setting": "[1]; [5]", "value": "4% and 1%"}, {"measurement": "Population Mitochondria Different-Phenotype (%)", "setting": "[1]; [5]", "value": "82% and 86%"}, {"measurement": "Population Mitotic Cells (%)", "setting": "[1]; [5]", "value": "20% and 21%"}, {"measurement": "Population Normal (%)", "setting": "[1]; [5]", "value": "80% and 87%"}, {"measurement": "Population Pyknosed Nuclei (%)", "setting": "[1]; [5]", "value": "24% and 29%"}, {"measurement": "Population Tubulin-Different-Phenotype (%)", "setting": "[1]; [5]", "value": "84% and 89%"}, {"measurement": "Total Cell Count", "setting": "[1]; [5]", "value": "339 and 305"}, {"measurement": "Population Apoptotic (%)", "setting": "[2]; [6]", "value": "41% and 58%"}, {"measurement": "Population Fragmented Nuclei (%)", "setting": "[2]; [6]", "value": "4% and 14%"}, {"measurement": "Population Healthy Nuclei (%)", "setting": "[2]; [6]", "value": "72% and 56%"}, {"measurement": "Population Hoechst High Intensity Objects (%)", "setting": "[2]; [6]", "value": "0% and 1%"}, {"measurement": "Population Membrane Permeable-Phenotype (%)", "setting": "[2]; [6]", "value": "10% and 13%"}, {"measurement": "Population Mitochondria Different-Phenotype (%)", "setting": "[2]; [6]", "value": "1% and 6%"}, {"measurement": "Population Mitotic Cells (%)", "setting": "[2]; [6]", "value": "58% and 41%"}, {"measurement": "Population Normal (%)", "setting": "[2]; [6]", "value": "100% and 98%"}, {"measurement": "Population Pyknosed Nuclei (%)", "setting": "[2]; [6]", "value": "23% and 28%"}, {"measurement": "Population Tubulin-Different-Phenotype (%)", "setting": "[2]; [6]", "value": "71% and 68%"}, {"measurement": "Total Cell Count", "setting": "[2]; [6]", "value": "208 and 161"}, {"measurement": "Population Apoptotic (%)", "setting": "[2]; [7]", "value": "46% and 42%"}, {"measurement": "Population Fragmented Nuclei (%)", "setting": "[2]; [7]", "value": "15% and 17%"}, {"measurement": "Population Healthy Nuclei (%)", "setting": "[2]; [7]", "value": 58, "unit": "%"}, {"measurement": "Population Hoechst High Intensity Objects (%)", "setting": "[2]; [7]", "value": 0, "unit": "%"}, {"measurement": "Population Membrane Permeable-Phenotype (%)", "setting": "[2]; [7]", "value": "21% and 16%"}, {"measurement": "Population Mitochondria Different-Phenotype (%)", "setting": "[2]; [7]", "value": "6% and 14%"}, {"measurement": "Population Mitotic Cells (%)", "setting": "[2]; [7]", "value": "53% and 57%"}, {"measurement": "Population Normal (%)", "setting": "[2]; [7]", "value": "100% and 99%"}, {"measurement": "Population Pyknosed Nuclei (%)", "setting": "[2]; [7]", "value": "25% and 24%"}, {"measurement": "Population Tubulin-Different-Phenotype (%)", "setting": "[2]; [7]", "value": "83% and 85%"}, {"measurement": "Total Cell Count", "setting": "[2]; [7]", "value": "318 and 361"}, {"measurement": "Population Apoptotic (%)", "setting": "[2]; [8]", "value": "55% and 63%"}, {"measurement": "Population Fragmented Nuclei (%)", "setting": "[2]; [8]", "value": "9% and 11%"}, {"measurement": "Population Healthy Nuclei (%)", "setting": "[2]; [8]", "value": "69% and 58%"}, {"measurement": "Population Hoechst High Intensity Objects (%)", "setting": "[2]; [8]", "value": 0, "unit": "%"}, {"measurement": "Population Membrane Permeable-Phenotype (%)", "setting": "[2]; [8]", "value": "6% and 5%"}, {"measurement": "Population Mitochondria Different-Phenotype (%)", "setting": "[2]; [8]", "value": "5% and 8%"}, {"measurement": "Population Mitotic Cells (%)", "setting": "[2]; [8]", "value": "44% and 36%"}, {"measurement": "Population Normal (%)", "setting": "[2]; [8]", "value": "99% and 100%"}, {"measurement": "Population Pyknosed Nuclei (%)", "setting": "[2]; [8]", "value": "21% and 30%"}, {"measurement": "Population Tubulin-Different-Phenotype (%)", "setting": "[2]; [8]", "value": "59% and 61%"}, {"measurement": "Total Cell Count", "setting": "[2]; [8]", "value": "224 and 146"}, {"measurement": "Population Apoptotic (%)", "setting": "[2]; [3]", "value": "76% and 81%"}, {"measurement": "Population Fragmented Nuclei (%)", "setting": "[2]; [3]", "value": "10% and 6%"}, {"measurement": "Population Healthy Nuclei (%)", "setting": "[2]; [3]", "value": "40% and 46%"}, {"measurement": "Population Hoechst High Intensity Objects (%)", "setting": "[2]; [3]", "value": "0% and 1%"}, {"measurement": "Population Mitochondria Different-Phenotype (%)", "setting": "[2]; [3]", "value": "40% and 50%"}, {"measurement": "Population Mitotic Cells (%)", "setting": "[2]; [3]", "value": "23% and 18%"}, {"measurement": "Population Normal (%)", "setting": "[2]; [3]", "value": "99% and 98%"}, {"measurement": "Population Pyknosed Nuclei (%)", "setting": "[2]; [3]", "value": "49% and 47%"}, {"measurement": "Population Tubulin-Different-Phenotype (%)", "setting": "[2]; [3]", "value": 82, "unit": "%"}, {"measurement": "Total Cell Count", "setting": "[2]; [3]", "value": "238 and 280"}, {"measurement": "Population Apoptotic (%)", "setting": "[2]; [4]", "value": "61% and 78%"}, {"measurement": "Population Fragmented Nuclei (%)", "setting": "[2]; [4]", "value": "9% and 12%"}, {"measurement": "Population Healthy Nuclei (%)", "setting": "[2]; [4]", "value": "72% and 64%"}, {"measurement": "Population Hoechst High Intensity Objects (%)", "setting": "[2]; [4]", "value": 1, "unit": "%"}, {"measurement": "Population Membrane Permeable-Phenotype (%)", "setting": "[2]; [4]", "value": "4% and 5%"}, {"measurement": "Population Mitochondria Different-Phenotype (%)", "setting": "[2]; [4]", "value": "3% and 8%"}, {"measurement": "Population Mitotic Cells (%)", "setting": "[2]; [4]", "value": "38% and 21%"}, {"measurement": "Population Normal (%)", "setting": "[2]; [4]", "value": 98, "unit": "%"}, {"measurement": "Population Pyknosed Nuclei (%)", "setting": "[2]; [4]", "value": "18% and 22%"}, {"measurement": "Population Tubulin-Different-Phenotype (%)", "setting": "[2]; [4]", "value": "54% and 42%"}, {"measurement": "Total Cell Count", "setting": "[2]; [4]", "value": "215 and 165"}, {"measurement": "Population Apoptotic (%)", "setting": "[2]; [5]", "value": 95, "unit": "%"}, {"measurement": "Population Fragmented Nuclei (%)", "setting": "[2]; [5]", "value": "9% and 8%"}, {"measurement": "Population Healthy Nuclei (%)", "setting": "[2]; [5]", "value": "12% and 13%"}, {"measurement": "Population Hoechst High Intensity Objects (%)", "setting": "[2]; [5]", "value": 0, "unit": "%"}, {"measurement": "Population Membrane Permeable-Phenotype (%)", "setting": "[2]; [5]", "value": "38% and 27%"}, {"measurement": "Population Mitochondria Different-Phenotype (%)", "setting": "[2]; [5]", "value": "23% and 41%"}, {"measurement": "Population Mitotic Cells (%)", "setting": "[2]; [5]", "value": 4, "unit": "%"}, {"measurement": "Population Normal (%)", "setting": "[2]; [5]", "value": 99, "unit": "%"}, {"measurement": "Population Pyknosed Nuclei (%)", "setting": "[2]; [5]", "value": "78% and 77%"}, {"measurement": "Population Tubulin-Different-Phenotype (%)", "setting": "[2]; [5]", "value": "66% and 75%"}, {"measurement": "Total Cell Count", "setting": "[2]; [5]", "value": "174 and 211"}]}]}
